In assay [1] the target is T1, Sucrase-isomaltase, intestinal (Rattus norvegicus, UniProt P23739). Briefly: Inhibition of rat intestinal isomaltase. In outline:
(§1)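 Crude enzyme from rat intestinal acetone powder in 0.1 M K3PO4 buffer (5 mM EDTA, pH 7). Substrates: maltose 25 mM (maltase), sucrose 100 mM (sucrase), isomaltose 25 mM (isomaltase). Sample added in DMSO. Incubated 30 min, then stopped with 2 M Tris-HCl. Released glucose measured by glucose oxidase. IC50 read graphically from percent inhibition versus log concentration.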

Assay [2] concerns the target T1, Sucrase-isomaltase, intestinal. Briefly: Inhibition of rat intestinal sucrase. In outline: as §1
Assay [3] concerns the target T2, Pancreatic alpha-amylase (Sus scrofa) (UniProt P00690).
T2 sequence (whole entry): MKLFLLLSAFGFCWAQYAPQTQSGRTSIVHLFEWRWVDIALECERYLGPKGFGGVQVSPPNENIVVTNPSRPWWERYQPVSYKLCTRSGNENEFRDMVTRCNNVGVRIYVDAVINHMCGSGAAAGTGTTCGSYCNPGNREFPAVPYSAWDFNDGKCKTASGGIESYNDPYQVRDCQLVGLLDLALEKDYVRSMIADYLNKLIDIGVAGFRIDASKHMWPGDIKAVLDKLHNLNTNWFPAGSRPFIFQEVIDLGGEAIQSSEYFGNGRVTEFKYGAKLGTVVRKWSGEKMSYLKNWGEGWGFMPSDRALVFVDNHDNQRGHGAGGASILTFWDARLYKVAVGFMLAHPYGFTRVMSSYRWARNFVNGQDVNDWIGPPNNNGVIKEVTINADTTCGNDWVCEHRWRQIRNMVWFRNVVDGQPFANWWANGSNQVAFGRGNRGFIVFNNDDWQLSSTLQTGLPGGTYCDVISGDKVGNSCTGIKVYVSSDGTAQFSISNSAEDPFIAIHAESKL
Briefly: Inhibition of pig pancreas alpha amylase.

Calls of active or inactive are those of the source. The rule behind the calls is not given here.

T1 sequence (P23739 1-1013 limits assumed): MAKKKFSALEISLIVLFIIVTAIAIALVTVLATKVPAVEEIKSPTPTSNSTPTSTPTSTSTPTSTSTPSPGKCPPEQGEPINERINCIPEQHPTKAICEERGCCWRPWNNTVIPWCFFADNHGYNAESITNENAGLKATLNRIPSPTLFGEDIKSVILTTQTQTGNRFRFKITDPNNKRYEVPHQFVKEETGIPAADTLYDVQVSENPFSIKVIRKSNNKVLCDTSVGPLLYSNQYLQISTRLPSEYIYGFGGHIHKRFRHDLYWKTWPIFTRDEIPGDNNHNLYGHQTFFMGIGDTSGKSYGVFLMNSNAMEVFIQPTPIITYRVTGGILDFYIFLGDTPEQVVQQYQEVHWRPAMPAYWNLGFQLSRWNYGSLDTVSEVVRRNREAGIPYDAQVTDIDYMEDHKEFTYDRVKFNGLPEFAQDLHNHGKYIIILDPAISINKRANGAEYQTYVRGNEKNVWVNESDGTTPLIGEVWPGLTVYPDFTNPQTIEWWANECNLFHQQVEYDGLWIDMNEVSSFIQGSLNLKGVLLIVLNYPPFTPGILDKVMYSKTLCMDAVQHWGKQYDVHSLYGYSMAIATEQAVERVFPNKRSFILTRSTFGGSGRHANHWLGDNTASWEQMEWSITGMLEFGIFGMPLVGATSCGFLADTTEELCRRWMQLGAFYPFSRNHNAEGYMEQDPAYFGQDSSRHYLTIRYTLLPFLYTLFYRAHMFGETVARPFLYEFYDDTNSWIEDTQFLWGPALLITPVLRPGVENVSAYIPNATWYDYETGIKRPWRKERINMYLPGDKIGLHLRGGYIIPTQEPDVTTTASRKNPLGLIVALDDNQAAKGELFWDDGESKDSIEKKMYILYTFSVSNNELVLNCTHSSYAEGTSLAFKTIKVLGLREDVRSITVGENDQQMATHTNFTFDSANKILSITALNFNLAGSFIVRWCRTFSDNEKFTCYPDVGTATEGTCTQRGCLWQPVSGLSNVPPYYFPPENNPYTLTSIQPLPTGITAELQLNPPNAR
T1 sequence (P23739 1014-1841 limits assumed): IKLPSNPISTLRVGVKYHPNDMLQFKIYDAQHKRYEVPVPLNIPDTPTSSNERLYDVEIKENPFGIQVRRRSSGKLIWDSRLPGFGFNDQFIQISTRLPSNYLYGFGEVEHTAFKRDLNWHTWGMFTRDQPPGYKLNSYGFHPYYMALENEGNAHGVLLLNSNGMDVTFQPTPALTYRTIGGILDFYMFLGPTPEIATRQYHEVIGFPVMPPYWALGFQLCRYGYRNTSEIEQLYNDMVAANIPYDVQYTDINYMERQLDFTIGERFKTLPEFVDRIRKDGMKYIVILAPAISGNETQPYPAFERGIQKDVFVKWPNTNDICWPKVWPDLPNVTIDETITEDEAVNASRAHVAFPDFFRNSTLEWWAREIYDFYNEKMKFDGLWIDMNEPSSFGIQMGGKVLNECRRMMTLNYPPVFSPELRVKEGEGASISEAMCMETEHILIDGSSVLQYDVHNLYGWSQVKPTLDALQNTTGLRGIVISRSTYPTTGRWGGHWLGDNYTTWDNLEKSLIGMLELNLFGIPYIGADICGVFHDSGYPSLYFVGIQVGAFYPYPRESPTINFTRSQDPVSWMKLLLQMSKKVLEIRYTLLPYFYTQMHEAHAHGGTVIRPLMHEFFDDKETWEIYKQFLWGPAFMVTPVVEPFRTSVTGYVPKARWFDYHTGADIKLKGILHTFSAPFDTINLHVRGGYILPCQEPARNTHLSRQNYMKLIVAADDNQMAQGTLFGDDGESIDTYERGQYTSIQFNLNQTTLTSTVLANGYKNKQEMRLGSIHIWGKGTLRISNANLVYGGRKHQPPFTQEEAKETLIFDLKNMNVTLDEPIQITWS

As for `O=S(=O)([O-])O[C@@H](CO)[C@H](O)C[S@+]1C[C@@H](O)[C@H](O)[C@H]1CO` [SALACINOL], in assay [1], the concentration for half-maximal inhibition (IC50) (in general, the concentration at which inhibition is half-maximal) worked out at 1770 nM and the affinity, expressed as Ki, was 1100 nM. Moreover, in assay [2], the midpoint of inhibition, the IC50, lay at 2510 nM and the inhibitory constant (Ki) (as a rule, a dissociation constant, usually derived from enzyme kinetics or from competition with a known ligand) was 200 nM.

In the case of `[O-][S+]1CC(O)C(O)C(O)CC(O)CC(O)C(O)C(O)C(O)C1` (stereo not drawn), in assay [1], it took 99 nM to reach half-maximal inhibition (IC50) and the affinity corresponds to a Ki of 420 nM. Also, in assay [2], it took 186 nM to reach half-maximal inhibition (IC50) and affinity was put at a Ki of 52 nM. Also, the outcome in assay [3] was inactive.

Turning to `O=S(=O)([O-])O[C@@H]([C@H](O)[C@H](O)[C@@H](O)CO)[C@H](O)C[S+]1C[C@@H](O)[C@H](O)[C@H]1CO` (stereo partly drawn) [KOTALANOL], in assay [1], the 50% inhibitory concentration (IC50) is 4480 nM and the affinity, expressed as Ki, was 4200 nM. In assay [2], this compound returned a half-maximal inhibitory concentration (IC50) of 1370 nM and a Ki of 420 nM.

The values are drawn from ChEMBL document CHEMBL1157509, “Alpha-glucosidase inhibitor from Kothala-himbutu (Salacia reticulata WIGHT)” (J Nat Prod, 2008).
